Source: ChEMBL document CHEMBL4130528, “Serotonin Analogues as Inhibitors of Breast Cancer Cell Growth” (ACS Med Chem Lett, 2017)
Active and inactive are the calls of the source. The rule behind the calls is not given here.

Tests used:
MCF7 [1] = test: Cytotoxicity against human MCF7 cells assessed as reduction in cell viability by cell titer 96 aqueous one solution based assay; type: functional
Procedure, shortened: (§1)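 MDA-MB-231 and MCF-7 breast cancer cells were treated with increasing concentrations of compound. Viability was read by MTS assay, and IC50 values were derived from the concentration–response data.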

MDA-MB-231 [2] = test: Cytotoxicity against human MDA-MB-231 cells assessed as reduction in cell viability by cell titer 96 aqueous one solution based assay; type: functional; procedure, shortened: as §1
MDA-MB-231 [3] = test: Inhibition of mTORC1 signaling in human MDA-MB-231 cells assessed as proline accumulation after 7 to 24 hrs by 1H-MRS analysis; type: cell-based
Procedure, shortened: (§2)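 MDA-MB-231 cells were treated for 7 or 24 h, and intracellular metabolites were profiled by 1H-MRS. Treated and untreated groups were compared by principal component analysis.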

[4] = molecular target: T1, AMP-activated protein kinase, AMPK (Homo sapiens) (UniProt P54646+O43741+P54619+Q9UGJ0+Q9Y478+Q13131+Q9UGI9); test: Increase in AMPK phosphorylation at T172 in human MCF7 cells at 20 uM after 12 hrs by RPPA analysis; type: cell-based
MDA-MB-231 [5] = test: Inhibition of mTORC1 signaling in human MDA-MB-231 cells assessed as reduction in S6 phosphorylation at Ser244 at 20 uM after 12 hrs by RPPA analysis; type: cell-based
MDA-MB-157 [6] = test: Cytotoxicity against human MDA-MB-157 cells assessed as reduction in cell viability up to 10 uM in presence of bovine serum albumin by cell titer 96 aqueous one solution based assay; type: functional
Procedure, shortened: (§3)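 Viability was measured by MTS after treating triple-negative breast cancer cells in serum-free medium, either alone or with BSA added to the serum-free medium, across a concentration series.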

MDA-MB-157 [7] = test: Induction of apoptosis in human MDA-MB-157 cells assessed as increase in cleaved PARP level up to 10 uM by Western blot analysis; type: functional, cell-based
Procedure, shortened: (§4)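 Cells were treated with a range of compound concentrations. Apoptosis was assessed by Western blot detection of cleaved poly-ADP ribose polymerase (PARP).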

MDA-MB-231 [8] = test: Inhibition of mTORC1 signaling in human MDA-MB-231 cells assessed as reduction in S6 phosphorylation at Ser236 at 20 uM after 12 hrs by RPPA analysis; type: cell-based
MDA-MB-231 [9] = test: Effect on total S6 level in human MDA-MB-231 cells at 20 uM after 12 hrs by RPPA analysis; type: cell-based; details: mda-mb-231, 12 h
MDA-MB-231 [10] = test: Inhibition of PI3K/AKT in human MDA-MB-231 cells assessed as reduction in mTOR phosphorylation at Ser2448 at 20 uM after 12 hrs by RPPA analysis; type: cell-based
MDA-MB-231 [11] = test: Cytotoxicity against human MDA-MB-231 cells assessed as reduction in cell viability after 24 to 72 hrs by cell titer 96 aqueous one solution based assay; type: functional
Procedure, shortened: (§5)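 Triple-negative breast cancer cells were incubated with compound for 24, 48 or 72 h. Viability was then measured by MTS assay across a concentration series.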

MDA-MB-231 [12] = test: Inhibition of mTORC1 signaling in human MDA-MB-231 cells assessed as alanine accumulation after 7 to 24 hrs by 1H-MRS analysis; type: cell-based; procedure, shortened: as §2
MDA-MB-157 [13] = test: Inhibition of mTORC1 signaling in human MDA-MB-157 cells assessed as reduction in […] at 10 uM by Western blot analysis; type: cell-based
MDA-MB-231 [14] = test: Inhibition of mTORC1 signaling in human MDA-MB-231 cells assessed as reduction in S6 phosphorylation at Ser235 at 20 uM after 12 hrs by RPPA analysis; type: cell-based
MDA-MB-231 [15] = test: Inhibition of mTORC1 signaling in human MDA-MB-231 cells assessed as glycine accumulation after 7 to 24 hrs by 1H-MRS analysis; type: cell-based; procedure, shortened: as §2
MDA-MB-231 [16] = test: Inhibition of mTORC1 signaling in human MDA-MB-231 cells assessed as reduction in […] at 10 uM by Western blot analysis; type: cell-based
MDA-MB-157 [17] = test: Inhibition of PI3K/AKT in human MDA-MB-157 cells assessed as reduction in mTOR phosphorylation at Ser2448 up to 10 uM by Western blot analysis; type: cell-based
MDA-MB-231 [18] = test: Induction of apoptosis in human MDA-MB-231 cells assessed as increase in caspase 3/7 activity by Caspase-Glo 3/7 luciferase-based assay; type: functional, cell-based
Procedure, shortened: (§6)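 Cells were treated with a range of compound concentrations. Apoptosis was read as caspase-3/7 activity using a luciferase-based luminescent assay.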

MDA-MB-231 [19] = test: Inhibition of mTORC1 signaling in human MDA-MB-231 cells assessed as reduction in S6 phosphorylation at Ser240 at 20 uM after 12 hrs by RPPA analysis; type: cell-based
MCF7 [20] = test: Inhibition of PI3K/AKT in human MCF7 cells assessed as reduction in mTOR phosphorylation at Ser2448 at 20 uM after 12 hrs by RPPA analysis; type: cell-based
[21] = molecular target: T2, Acetyl-CoA carboxylase (Homo sapiens) (UniProt Q13085+O00763); test: Increase in ACC phosphorylation at Ser79 in human MCF7 cells at 20 uM after 12 hrs by RPPA analysis; type: cell-based
MDA-MB-231 [22] = test: Inhibition of mTORC1 signaling in human MDA-MB-231 cells assessed as phenylalanine accumulation after 7 to 24 hrs by 1H-MRS analysis; type: cell-based; procedure, shortened: as §2
[23] = molecular target: T1, AMP-activated protein kinase, AMPK (Homo sapiens); test: Increase in AMPK phosphorylation at T172 in human MDA-MB-231 cells at 20 uM after 12 hrs by RPPA analysis; type: cell-based
MDA-MB-231 [24] = test: Inhibition of mTORC1 signaling in human MDA-MB-231 cells assessed as aspartate accumulation after 7 to 24 hrs by 1H-MRS analysis; type: cell-based; procedure, shortened: as §2
MDA-MB-231 [25] = test: Inhibition of mTORC1 signaling in human MDA-MB-231 cells assessed as intracellular UDP-glucose accumulation after 7 to 24 hrs by 1H-MRS analysis; type: cell-based; procedure, shortened: as §2
MDA-MB-157 [26] = test: Cytotoxicity against human MDA-MB-157 cells assessed as reduction in cell viability up to 10 uM after 24 to 72 hrs by cell titer 96 aqueous one solution based assay; type: functional; procedure, shortened: as §5
MDA-MB-231 [27] = test: Induction of apoptosis in human MDA-MB-231 cells assessed as increase in cleaved PARP level up to 10 uM by Western blot analysis; type: functional, cell-based; procedure, shortened: as §4
[28] = molecular target: T2, Acetyl-CoA carboxylase (Homo sapiens); test: Increase in ACC phosphorylation at Ser79 in human MDA-MB-231 cells at 20 uM after 12 hrs by RPPA analysis; type: cell-based
MDA-MB-231 [29] = test: Inhibition of PI3K/AKT in human MDA-MB-231 cells assessed as reduction in mTOR phosphorylation at Ser2448 up to 10 uM by Western blot analysis; type: cell-based
MDA-MB-231 [30] = test: Inhibition of mTORC1 signaling in human MDA-MB-231 cells assessed as tyrosine accumulation after 7 to 24 hrs by 1H-MRS analysis; type: cell-based; procedure, shortened: as §2
MDA-MB-231 [31] = test: Inhibition of mTORC1 signaling in human MDA-MB-231 cells assessed as intracellular UDP N-acetylglucosamine accumulation after 7 to 24 hrs by 1H-MRS analysis; type: cell-based; procedure, shortened: as §2
MDA-MB-231 [32] = test: Inhibition of mTORC1 signaling in human MDA-MB-231 cells assessed as reduction in p70S6K phosphorylation at Thr389 at 20 uM after 12 hrs by RPPA analysis; type: cell-based
MDA-MB-157 [33] = test: Induction of apoptosis in human MDA-MB-157 cells assessed as increase in caspase 3/7 activity up to 10 uM by Caspase-Glo 3/7 luciferase-based assay; type: functional, cell-based; procedure, shortened: as §6
MDA-MB-231 [34] = test: Inhibition of mTORC1 signaling in human MDA-MB-231 cells assessed as glutamine accumulation after 7 to 24 hrs by 1H-MRS analysis; type: cell-based; procedure, shortened: as §2
MDA-MB-231 [35] = test: Cytotoxicity against human MDA-MB-231 cells assessed as reduction in cell viability up to 10 uM in serum-free medium by cell titer 96 aqueous one solution based assay; type: functional; procedure, shortened: as §3
MDA-MB-231 [36] = test: Effect on total p70S6K level in human MDA-MB-231 cells at 20 uM after 12 hrs by RPPA analysis; type: cell-based; details: mda-mb-231, 12 h
MDA-MB-157 [37] = test: Cytotoxicity against human MDA-MB-157 cells assessed as reduction in cell viability up to 10 uM in serum-free medium by cell titer 96 aqueous one solution based assay; type: functional; procedure, shortened: as §3
MDA-MB-231 [38] = test: Cytotoxicity against human MDA-MB-231 cells assessed as reduction in cell viability up to 10 uM after 24 to 72 hrs by cell titer 96 aqueous one solution based assay; type: functional; procedure, shortened: as §5
MDA-MB-231 [39] = test: Cytotoxicity against human MDA-MB-231 cells assessed as reduction in cell viability up to 10 uM in presence of bovine serum albumin by cell titer 96 aqueous one solution based assay; type: functional; procedure, shortened: as §3

CCCCC(CC)COc1ccc2[nH]cc(CCN)c2c1 (stereo not given)
IC50 (MCF7 [1]): 15 µM | IC50 (MDA-MB-231 [2]): 8.2 µM

CCCCCCCCCCCCOc1cccc2c(CCN)c[nH]c12
IC50 (MCF7 [1]): 8.6 µM | IC50 (MDA-MB-231 [2]): 4.6 µM

CCCCCCCCCCOc1ccc2[nH]cc(CCN)c2c1
IC50 (MCF7 [1]): 9 µM | IC50 (MDA-MB-231 [2]): 4.4 µM

CCCCCCCCCCCOc1ccc2[nH]cc(CCN)c2c1
IC50 (MCF7 [1]): 6.1 µM | IC50 (MDA-MB-231 [2]): 4.4 µM

CCCCCCCCCCCCOc1cccc2[nH]cc(CCN)c12
IC50 (MCF7 [1]): 5 µM | IC50 (MDA-MB-231 [2]): 4.1 µM

CCCCCCCCCCCCOc1ccc2[nH]cc(CCN)c2c1.Cl
inhibition (MDA-MB-231 [3]): Active | Activity [4]: Active | inhibition (MDA-MB-231 [5]): Active | IC50 (MCF7 [1]): 5.1 µM | Activity (MDA-MB-157 [6]): Active | Activity (MDA-MB-157 [7]): Active | inhibition (MDA-MB-231 [8]): Active | Activity (MDA-MB-231 [9]): Non-Toxic | inhibition (MDA-MB-231 [10]): inactive | Activity (MDA-MB-231 [11]): Active | IC50 (MDA-MB-231 [2]): 4.6 µM | inhibition (MDA-MB-231 [12]): Active | inhibition (MDA-MB-157 [13]): Active | inhibition (MDA-MB-231 [14]): Active | inhibition (MDA-MB-231 [15]): Active | inhibition (MDA-MB-231 [16]): Active | inhibition (MDA-MB-157 [17]): inactive | Activity (MDA-MB-231 [18]): Dose-dependent effect | inhibition (MDA-MB-231 [19]): Active | inhibition (MCF7 [20]): inactive | Activity [21]: Active | inhibition (MDA-MB-231 [22]): Active | Activity [23]: Active | inhibition (MDA-MB-231 [24]): Active | inhibition (MDA-MB-231 [25]): Active | Activity (MDA-MB-157 [26]): Active | Activity (MDA-MB-231 [27]): Active | Activity [28]: Active | inhibition (MDA-MB-231 [29]): inactive | inhibition (MDA-MB-231 [30]): Active | inhibition (MDA-MB-231 [31]): Active | inhibition (MDA-MB-231 [32]): Active | Activity (MDA-MB-157 [33]): Active | inhibition (MDA-MB-231 [34]): Active | Activity (MDA-MB-231 [35]): inactive | Activity (MDA-MB-231 [36]): Non-Toxic | Activity (MDA-MB-157 [37]): Active

CCCCCCCCCOc1cccc2[nH]cc(CCN)c12.Cl
Activity [4]: Active | inhibition (MDA-MB-231 [5]): Active | IC50 (MCF7 [1]): 4.9 µM | Activity (MDA-MB-157 [6]): Active | Activity (MDA-MB-157 [7]): Active | inhibition (MDA-MB-231 [8]): Active | Activity (MDA-MB-231 [9]): Non-Toxic | inhibition (MDA-MB-231 [10]): inactive | IC50 (MDA-MB-231 [2]): 4.2 µM | inhibition (MDA-MB-157 [13]): Active | inhibition (MDA-MB-231 [14]): Active | inhibition (MDA-MB-231 [16]): Active | inhibition (MDA-MB-157 [17]): inactive | Activity (MDA-MB-231 [18]): Dose-dependent effect | Activity (MDA-MB-231 [38]): Active | inhibition (MDA-MB-231 [19]): Active | inhibition (MCF7 [20]): inactive | Activity [21]: Active | Activity [23]: Active | Activity (MDA-MB-157 [26]): Active | Activity (MDA-MB-231 [27]): Active | Activity [28]: Active | Activity (MDA-MB-231 [39]): inactive | inhibition (MDA-MB-231 [29]): inactive | inhibition (MDA-MB-231 [32]): Active | Activity (MDA-MB-157 [33]): Active | Activity (MDA-MB-231 [35]): Active | Activity (MDA-MB-231 [36]): Non-Toxic | Activity (MDA-MB-157 [37]): Active

CCCCCCCCCOc1ccc2[nH]cc(CCN)c2c1
IC50 (MCF7 [1]): 8.8 µM | IC50 (MDA-MB-231 [2]): 4.7 µM

CCCCCCCCCOc1cccc2c(CCN)c[nH]c12
IC50 (MCF7 [1]): 15 µM | IC50 (MDA-MB-231 [2]): 8 µM
